# Measured values from ChEMBL document CHEMBL5724801, “EUbOPEN Chemogenomics Library - Multiplex” (2024).
# “And” between values parts separate entries of the source, which are not always exact repeats. Identical values can stand only once.
# Tests used:
# Type in all cases: toxicity, cell-based
# Fibroblast = assay: Multiplex assay against human fibroblast
# Method in brief: (§1)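 At seeding, live cells were stained with Hoechst33342, BioTracker Green Microtubule Cytoskeleton Dye, MitoTracker Red and Annexin V Alexa Fluor 680. After compound addition they were imaged on a CQ1 microscope at 37°C and 5% CO2, and CellPathfinder machine-learning gating sorted them into Hoechst high-intensity objects or normal cells, with normal cells further split into healthy, pyknosed or fragmented nuclei and pyknosed cells into mitotic or apoptotic. Tubulin, mitochondrial-mass and membrane-permeability phenotypes are given as per cents of cells with healthy nuclei.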
# HEK-293T = assay: Multiplex assay against HEK293T; settings: human; method in brief: as §1
# U2OS = assay: Multiplex assay against U2OS; settings: human; method in brief: as §1
# [1] = 12 h, 1 µM, compound concentration 1 uM
# [2] = 12 h, 10 µM, compound concentration 10 uM
# [3] = 24 h, 1 µM, compound concentration 1 uM
# [4] = 24 h, 10 µM, compound concentration 10 uM
# [5] = 48 h, 1 µM, compound concentration 1 uM
# [6] = 48 h, 10 µM, compound concentration 10 uM
smiles,measurement,setting,value
CSCC[C@H](NC=O)C(=O)N[C@@H](CC(C)C)C(=O)N[C@@H](Cc1ccccc1)C(=O)O,Population Fragmented Nuclei (%),Fibroblast; [1],18% and 29%
same,Population Healthy Nuclei (%),Fibroblast; [1],69% and 51%
same,Population Mitochondria Different-Phenotype (%),Fibroblast; [1],3% and 4%
same,Population Tubulin-Different-Phenotype (%),Fibroblast; [1],26% and 39%
same,Total Cell Count,Fibroblast; [1],182 and 175
same,Population Fragmented Nuclei (%),Fibroblast; [2],27%
same,Population Healthy Nuclei (%),Fibroblast; [2],39%
same,Population Hoechst High Intensity Objects (%),Fibroblast; [2],38%
same,Population Membrane Permeable-Phenotype (%),Fibroblast; [2],9%
same,Population Mitochondria Different-Phenotype (%),Fibroblast; [2],5% and 3%
same,Population Normal (%),Fibroblast; [2],61%
same,Population Tubulin-Different-Phenotype (%),Fibroblast; [2],24% and 35%
same,Total Cell Count,Fibroblast; [2],112 and 315
same,Population Fragmented Nuclei (%),Fibroblast; [3],35%
same,Population Healthy Nuclei (%),Fibroblast; [3],73% and 46%
same,Population Hoechst High Intensity Objects (%),Fibroblast; [3],7%
same,Population Mitochondria Different-Phenotype (%),Fibroblast; [3],4% and 9%
same,Population Normal (%),Fibroblast; [3],92%
same,Population Tubulin-Different-Phenotype (%),Fibroblast; [3],18% and 43%
same,Total Cell Count,Fibroblast; [3],173 and 179
same,Population Fragmented Nuclei (%),Fibroblast; [4],19%
same,Population Healthy Nuclei (%),Fibroblast; [4],38%
same,Population Hoechst High Intensity Objects (%),Fibroblast; [4],32%
same,Population Membrane Permeable-Phenotype (%),Fibroblast; [4],3%
same,Population Mitochondria Different-Phenotype (%),Fibroblast; [4],7% and 10%
same,Population Normal (%),Fibroblast; [4],67%
same,Population Tubulin-Different-Phenotype (%),Fibroblast; [4],25% and 47%
same,Total Cell Count,Fibroblast; [4],107 and 230
same,Population Fragmented Nuclei (%),Fibroblast; [5],16% and 36%
same,Population Healthy Nuclei (%),Fibroblast; [5],69% and 47%
same,Population Mitochondria Different-Phenotype (%),Fibroblast; [5],1% and 8%
same,Population Tubulin-Different-Phenotype (%),Fibroblast; [5],21% and 54%
same,Total Cell Count,Fibroblast; [5],184 and 174
same,Population Fragmented Nuclei (%),Fibroblast; [6],18%
same,Population Healthy Nuclei (%),Fibroblast; [6],44%
same,Population Hoechst High Intensity Objects (%),Fibroblast; [6],29%
same,Population Membrane Permeable-Phenotype (%),Fibroblast; [6],4%
same,Population Mitochondria Different-Phenotype (%),Fibroblast; [6],4% and 1%
same,Population Normal (%),Fibroblast; [6],70%
same,Population Tubulin-Different-Phenotype (%),Fibroblast; [6],24% and 47%
same,Total Cell Count,Fibroblast; [6],110 and 231
same,Population Apoptotic (%),HEK-293T; [1],28%
same,Population Mitochondria Different-Phenotype (%),HEK-293T; [1],47% and 57%
same,Population Mitotic Cells (%),HEK-293T; [1],71%
same,Population Tubulin-Different-Phenotype (%),HEK-293T; [1],23% and 16%
same,Total Cell Count,HEK-293T; [1],466 and 437
same,Population Apoptotic (%),HEK-293T; [2],54%
same,Population Mitochondria Different-Phenotype (%),HEK-293T; [2],52% and 64%
same,Population Mitotic Cells (%),HEK-293T; [2],45%
same,Population Tubulin-Different-Phenotype (%),HEK-293T; [2],37% and 31%
same,Total Cell Count,HEK-293T; [2],366 and 375
same,Population Apoptotic (%),HEK-293T; [3],21%
same,Population Mitochondria Different-Phenotype (%),HEK-293T; [3],21% and 37%
same,Population Mitotic Cells (%),HEK-293T; [3],78%
same,Population Tubulin-Different-Phenotype (%),HEK-293T; [3],14% and 12%
same,Total Cell Count,HEK-293T; [3],679 and 550
same,Population Apoptotic (%),HEK-293T; [4],25% and 36%
same,Population Mitochondria Different-Phenotype (%),HEK-293T; [4],38% and 53%
same,Population Mitotic Cells (%),HEK-293T; [4],75% and 64%
same,Population Tubulin-Different-Phenotype (%),HEK-293T; [4],25% and 22%
same,Total Cell Count,HEK-293T; [4],479 and 490
same,Population Apoptotic (%),HEK-293T; [5],29% and 20%
same,Population Mitochondria Different-Phenotype (%),HEK-293T; [5],12% and 17%
same,Population Mitotic Cells (%),HEK-293T; [5],79%
same,Population Tubulin-Different-Phenotype (%),HEK-293T; [5],12%
same,Total Cell Count,HEK-293T; [5],1154 and 838
same,Population Apoptotic (%),HEK-293T; [6],28% and 36%
same,Population Mitochondria Different-Phenotype (%),HEK-293T; [6],24% and 28%
same,Population Mitotic Cells (%),HEK-293T; [6],71% and 63%
same,Population Tubulin-Different-Phenotype (%),HEK-293T; [6],12% and 14%
same,Total Cell Count,HEK-293T; [6],704 and 674
same,Population Apoptotic (%),U2OS; [1],73% and 100%
same,Population Fragmented Nuclei (%),U2OS; [1],29% and 17%
same,Population Healthy Nuclei (%),U2OS; [1],75%
same,Population Mitochondria Different-Phenotype (%),U2OS; [1],4% and 3%
same,Total Cell Count,U2OS; [1],254 and 135
same,Population Apoptotic (%),U2OS; [2],69% and 90%
same,Population Fragmented Nuclei (%),U2OS; [2],23% and 16%
same,Population Healthy Nuclei (%),U2OS; [2],70% and 74%
same,Population Membrane Permeable-Phenotype (%),U2OS; [2],4%
same,Population Mitochondria Different-Phenotype (%),U2OS; [2],1% and 2%
same,Population Mitotic Cells (%),U2OS; [2],30%
same,Total Cell Count,U2OS; [2],202 and 123
same,Population Apoptotic (%),U2OS; [3],91% and 90%
same,Population Fragmented Nuclei (%),U2OS; [3],24% and 17%
same,Population Healthy Nuclei (%),U2OS; [3],75%
same,Population Mitochondria Different-Phenotype (%),U2OS; [3],3% and 0%
same,Population Mitotic Cells (%),U2OS; [3],8%
same,Total Cell Count,U2OS; [3],288 and 147
same,Population Apoptotic (%),U2OS; [4],76% and 100%
same,Population Fragmented Nuclei (%),U2OS; [4],23% and 19%
same,Population Healthy Nuclei (%),U2OS; [4],68% and 70%
same,Population Membrane Permeable-Phenotype (%),U2OS; [4],8%
same,Population Mitochondria Different-Phenotype (%),U2OS; [4],1% and 2%
same,Population Mitotic Cells (%),U2OS; [4],23% and 0%
same,Total Cell Count,U2OS; [4],247 and 147
same,Population Fragmented Nuclei (%),U2OS; [5],16% and 18%
same,Population Healthy Nuclei (%),U2OS; [5],75% and 68%
same,Population Membrane Permeable-Phenotype (%),U2OS; [5],4%
same,Population Mitochondria Different-Phenotype (%),U2OS; [5],3% and 1%
same,Total Cell Count,U2OS; [5],411 and 202
same,Population Apoptotic (%),U2OS; [6],90% and 100%
same,Population Fragmented Nuclei (%),U2OS; [6],20% and 53%
same,Population Healthy Nuclei (%),U2OS; [6],70% and 25%
same,Population Mitotic Cells (%),U2OS; [6],9% and 0%
